Assay results as given in ChEMBL document CHEMBL4706774, “Creation of Fluorescent RXR Antagonists Based on CBTF-EE and Application to a Fluorescence Polarization Binding Assay” (ACS Med Chem Lett, 2021).
Activity calls are given as the source filed them. The rule behind the calls is not given here.

Key:
[1] = Fluorescence property of compound in MeOH assessed as quantum yield by UV-visible spectrophotometric method; assay type: physicochemical
[2] = biological target: T1, Retinoic acid receptor RXR-alpha (Homo sapiens) (UniProt P19793); experiment: Antagonist activity against human RXRalpha expressed in COS1 cells incubated for 18 hrs by SEAP reporter gene assay; assay type: cell-based; details: COS-1, filed as antagonist
T1 sequence (whole entry): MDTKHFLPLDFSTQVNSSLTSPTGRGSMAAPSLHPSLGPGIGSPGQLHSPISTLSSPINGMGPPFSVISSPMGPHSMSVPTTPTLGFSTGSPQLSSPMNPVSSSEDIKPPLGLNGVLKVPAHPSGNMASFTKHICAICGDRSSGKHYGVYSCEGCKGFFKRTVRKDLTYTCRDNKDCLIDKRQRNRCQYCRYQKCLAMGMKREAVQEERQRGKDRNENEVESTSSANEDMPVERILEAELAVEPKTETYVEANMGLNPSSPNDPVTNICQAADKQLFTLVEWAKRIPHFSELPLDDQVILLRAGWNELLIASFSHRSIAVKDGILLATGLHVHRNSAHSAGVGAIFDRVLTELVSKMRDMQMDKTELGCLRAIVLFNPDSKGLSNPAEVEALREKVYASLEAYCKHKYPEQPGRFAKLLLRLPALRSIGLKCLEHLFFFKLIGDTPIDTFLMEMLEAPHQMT

[3] = Fluorescence property of compound in MeOH assessed as excitation wavelength by UV-visible spectrophotometric method; assay type: physicochemical
Outline: (§1)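 Fluorescence excitation and emission spectra recorded on the compound at 1 μM in MeOH solution. Maxima of excitation and emission taken from these spectra.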

[4] = Fluorescence property of compound in EtOH assessed as emission wavelength by UV-visible spectrophotometric method; assay type: physicochemical
[5] = biological target: T2, Retinoic acid receptor RXR-alpha (Homo sapiens, UniProt P19793); experiment: Binding affinity to human RXRalpha-LBD (224 to 462 residues) expressed in Escherichia coli BL21(DE3) incubated for 1 hr by fluorescence polarization assay
T2 sequence (P19793 whole entry): T1 sequence (whole entry)

[6] = Fluorescence property of compound in MeOH assessed as emission wavelength by UV-visible spectrophotometric method; assay type: physicochemical; outline: as §1
[7] = Fluorescence property of compound in MeOH assessed as molar extinction coefficient by UV-visible spectrophotometric method; assay type: physicochemical
[8] = Fluorescence property of compound in EtOH assessed as excitation wavelength by UV-visible spectrophotometric method; assay type: physicochemical
[9] = Fluorescence property of compound in EtOH assessed as quantum yield by UV-visible spectrophotometric method; assay type: physicochemical
[10] = biological target: T2, Retinoic acid receptor RXR-alpha; experiment: Binding affinity to human RXRalpha-LBD (224 to 462 residues) expressed in Escherichia coli BL21(DE3) incubated for 2 hrs by fluorescence assay
[11] = Fluorescence property of compound in EtOH assessed as molar extinction coefficient by UV-visible spectrophotometric method; assay type: physicochemical

SMILES	Activity [1]	Activity [2]	Activity [3]	Activity [4]	Kd [5]	Activity [6]	Activity [7]	Activity [8]	Activity [9]	Kd [10]	Activity [11]
CC1=CC(C)=[N+]2C1=C(c1ccc(C(=O)NCCOCCOc3cc4c(cc3-n3c(C(F)(F)F)nc5cc(C(=O)O)ccc53)C(C)(C)CCC4(C)C)cc1)c1c(C)cc(C)n1[B-]2(F)F	0.349	Active	499 nm	509 nm	375 nM	508 nm	2.8 10^4L/mol	499 nm	0.471	761 nM	2.8 10^4L/mol
CC1(C)CCC(C)(C)c2cc(-n3c(C(F)(F)F)nc4cc(C(=O)O)ccc43)c(OCCOCCNc3ccc([N+](=O)[O-])c4nonc34)cc21	0.224	Active	464 nm	527 nm	–	530 nm	6.7 10^3L/mol	461 nm	0.237	629 nM	8.4 10^3L/mol
